Experimental data from ChEMBL document CHEMBL1151929, “Synthesis and antiviral activity evaluation of acyclic 2'-azanucleosides bearing a phosphonomethoxy function in the side chain” (Bioorg Med Chem, 2009).
Calls of active or inactive are those of the source.

Key:
Format in all cases: functional, organism-based
Human alphaherpesvirus 3 [1] = assay: Antiviral activity against Varicella Zoster virus Oka infected in HEL cells assessed as reduction in viral plaque formation at 10 to 100 ug/ml
Vaccinia virus = assay: Antiviral activity against Vaccinia virus Lederle infected in HEL cells assessed as reduction of virus-induced cytopathic effect at 10 to 100 ug/ml; details: Orthopoxvirus vaccinia
Human alphaherpesvirus 2 = assay: Antiviral activity against HSV2 G infected in HEL cells assessed as reduction of virus-induced cytopathic effect at 10 to 100 ug/ml; details: strain G
[2] = tested on: Respiratory syncytial virus; assay: Antiviral activity against RSV Long infected in human HeLa cells assessed as reduction of virus-induced cytopathic effect at 10 to 100 ug/ml
How it was run: (§1)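 Confluent cell monolayers in 96-well plates inoculated with 100 CCID50 of virus; 1–2 h adsorption, residual virus removed, then incubated with varying compound concentrations. CPE scored visually once complete in untreated infected controls; EC50 = concentration reducing virus-induced cytopathicity by 50%. Highest subtoxic concentrations tested 10–100 μg/mL.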

Human betaherpesvirus 5 [3] = assay: Antiviral activity against HCMV Davis infected in HEL cells assessed as reduction of virus plaque formation at 10 to 100 ug/ml
How it was run: (§2)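 HEL fibroblasts in 96-well plates infected with 100 PFU HCMV; 1–2 h adsorption, residual virus removed, incubation with varying compound concentrations. EC50 taken as concentration reducing viral plaque formation by 50%. Highest subtoxic concentrations 10–100 μg/mL.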

Human alphaherpesvirus 3 [4] = assay: Antiviral activity against thymidine kinase-deficient Varicella Zoster virus 07/1 infected in HEL cells assessed as reduction in viral plaque formation at 10 to 100 ug/ml
Human alphaherpesvirus 1 [5] = assay: Antiviral activity against HSV1 KOS infected in HEL cells assessed as reduction of virus-induced cytopathic effect at 10 to 100 ug/ml
Sindbis virus = assay: Antiviral activity against Sindbis virus infected in african green monkey Vero cells assessed as reduction of virus-induced cytopathic effect at 10 to 100 ug/ml; how it was run: as §1
Felid alphaherpesvirus 1 = assay: Antiviral activity against Feline herpesvirus infected in cat CRFK cells assessed as effect on cell viability at 10 to 100 ug/ml by MTS assay
How it was run: (§3)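 CRFK feline kidney cells, confluent in 96-well plates, infected with 100 CCID50; after 1–2 h adsorption, inoculum removed and cultures kept with varying compound concentrations until CPE complete in untreated virus controls. Cell viability read by colorimetric formazan-based MTS assay; EC50 = concentration reducing virus-induced cytopathicity by 50%. Top subtoxic concentrations 10–100 μg/mL.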

Human respirovirus 3 = assay: Antiviral activity against Parainfluenza virus 3 infected in african green monkey Vero cells assessed as reduction of virus-induced cytopathic effect at 10 to 100 ug/ml; how it was run: as §1
Human alphaherpesvirus 1 [6] = assay: Antiviral activity against acyclovir-resistant thymidine kinase-deficient HSV1 KOS infected in HEL cells assessed as reduction of virus-induced cytopathic effect at 10 to 100 ug/ml
Human betaherpesvirus 5 [7] = assay: Antiviral activity against HCMV AD169 infected in HEL cells assessed as reduction of virus plaque formation at 10 to 100 ug/ml; how it was run: as §2
Punta Toro virus = assay: Antiviral activity against Punta Toro virus infected in african green monkey Vero cells assessed as reduction of virus-induced cytopathic effect at 10 to 100 ug/ml; how it was run: as §1
[8] = tested on: Mammalian orthoreovirus 1; assay: Antiviral activity against Reovirus 1 infected in african green monkey Vero cells assessed as reduction of virus-induced cytopathic effect at 10 to 100 ug/ml; how it was run: as §1
Coxsackievirus B4 [9] = assay: Antiviral activity against Coxsackievirus B4 infected in human HeLa cells assessed as reduction of virus-induced cytopathic effect at 10 to 100 ug/ml; how it was run: as §1
[10] = tested on: Vesicular stomatitis virus; assay: Antiviral activity against VSV infected in HEL cells assessed as reduction of virus-induced cytopathic effect at 10 to 100 ug/ml
Coxsackievirus B4 [11] = assay: Antiviral activity against Coxsackievirus B4 infected in african green monkey Vero cells assessed as reduction of virus-induced cytopathic effect at 10 to 100 ug/ml; how it was run: as §1
Feline coronavirus = assay: Antiviral activity against Feline coronavirus infected in cat CRFK cells assessed as effect on cell viability at 10 to 100 ug/ml by MTS assay; how it was run: as §3
[12] = tested on: Vesicular stomatitis virus; assay: Antiviral activity against VSV infected in human HeLa cells assessed as reduction of virus-induced cytopathic effect at 10 to 100 ug/ml
How it was run: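 Confluent HeLa cell cultures were inoculated with 100 CCID50 of VSV and allowed to adsorb for 1–2 h. Unbound virus was removed and cultures were incubated with varying compound concentrations. CPE was scored visually when complete in untreated infected controls. EC50 is the concentration reducing CPE by 50%.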

Measured: Activity

Cc1ccc(S(=O)(=O)N(CCOCP(=O)(O)O)Cn2cc(F)c(=O)[nH]c2=O)cc1
inactive: Human alphaherpesvirus 3 [1] | Vaccinia virus | Human alphaherpesvirus 2 | [2] | Human betaherpesvirus 5 [3] | Human alphaherpesvirus 3 [4] | Human alphaherpesvirus 1 [5] | Sindbis virus | Felid alphaherpesvirus 1 | Human respirovirus 3 | Human alphaherpesvirus 1 [6] | Human betaherpesvirus 5 [7] | Punta Toro virus | [8] | Coxsackievirus B4 [9] | [10] | Coxsackievirus B4 [11] | Feline coronavirus | [12]

Cc1ccc(S(=O)(=O)N(CCOCP(=O)(O)O)Cn2ccc(=O)[nH]c2=O)cc1
inactive: Human alphaherpesvirus 3 [1] | Vaccinia virus | Human alphaherpesvirus 2 | [2] | Human betaherpesvirus 5 [3] | Human alphaherpesvirus 3 [4] | Human alphaherpesvirus 1 [5] | Sindbis virus | Felid alphaherpesvirus 1 | Human respirovirus 3 | Human alphaherpesvirus 1 [6] | Human betaherpesvirus 5 [7] | Punta Toro virus | [8] | Coxsackievirus B4 [9] | [10] | Coxsackievirus B4 [11] | Feline coronavirus | [12]

Cc1ccc(S(=O)(=O)N(CCOCP(=O)(O)O)Cn2ccc(N)nc2=O)cc1
inactive: Human alphaherpesvirus 3 [1] | Vaccinia virus | Human alphaherpesvirus 2 | [2] | Human betaherpesvirus 5 [3] | Human alphaherpesvirus 3 [4] | Human alphaherpesvirus 1 [5] | Sindbis virus | Felid alphaherpesvirus 1 | Human respirovirus 3 | Human alphaherpesvirus 1 [6] | Human betaherpesvirus 5 [7] | Punta Toro virus | [8] | Coxsackievirus B4 [9] | [10] | Coxsackievirus B4 [11] | Feline coronavirus | [12]

Cc1ccc(S(=O)(=O)N(CCOCP(=O)(O)O)Cn2cc(C)c(=O)[nH]c2=O)cc1
inactive: Human alphaherpesvirus 3 [1] | Vaccinia virus | Human alphaherpesvirus 2 | [2] | Human betaherpesvirus 5 [3] | Human alphaherpesvirus 3 [4] | Human alphaherpesvirus 1 [5] | Sindbis virus | Felid alphaherpesvirus 1 | Human respirovirus 3 | Human alphaherpesvirus 1 [6] | Human betaherpesvirus 5 [7] | Punta Toro virus | [8] | Coxsackievirus B4 [9] | [10] | Coxsackievirus B4 [11] | Feline coronavirus | [12]
